Experimental data reported in ChEMBL document CHEMBL1142365, “Synthesis and evaluation of stilbenylbenzoxazole and stilbenylbenzothiazole derivatives for detecting beta-amyloid fibrils” (Bioorg Med Chem Lett, 2008).

Assay: Displacement of [125I]TZDM from beta amyloid protein 42
Method in brief: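 Competition binding against [125I]TZDM on pre-formed Ab42 aggregates. Mixtures incubated 3 h at room temperature. Bound and free radioligand separated by vacuum filtration through GF/B filters, then two washes with 10% EtOH at room temperature. Filter-bound radioactivity counted by gamma counter. Ki obtained by nonlinear regression of the inhibition data.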

Ki [nM]	Compound
0.41	Nc1ccc(/C=C/c2ccc(-c3nc4cc(OCCF)ccc4s3)cc2)cc1
0.1	CNc1ccc(/C=C/c2ccc(-c3nc4cc(OCCF)ccc4s3)cc2)cc1
0.32	Nc1ccc(/C=C/c2ccc(-c3nc4cc(OCCF)ccc4o3)cc2)cc1
0.38	CNc1ccc(/C=C/c2ccc(-c3nc4cc(OCCCF)ccc4s3)cc2)cc1
0.49	CN(C)c1ccc(/C=C/c2ccc(-c3nc4cc(OCCCF)ccc4s3)cc2)cc1
0.5	CNc1ccc(/C=C/c2ccc(-c3nc4ccc(OCCF)cc4o3)cc2)cc1
0.47	Nc1ccc(/C=C/c2ccc(-c3nc4ccc(OCCF)cc4o3)cc2)cc1
0.45	CNc1ccc(/C=C/c2ccc(-c3nc4cc(OCCCF)ccc4o3)cc2)cc1
0.35	CN(C)c1ccc(/C=C/c2ccc(-c3nc4cc(OCCF)ccc4s3)cc2)cc1
0.59	Nc1ccc(/C=C/c2ccc(-c3nc4ccc(OCCCF)cc4o3)cc2)cc1
0.12	CN(C)c1ccc(/C=C/c2ccc(-c3nc4ccc(OCCCF)cc4s3)cc2)cc1
0.48	CNc1ccc(/C=C/c2ccc(-c3nc4ccc(OCCCF)cc4s3)cc2)cc1
0.52	CNc1ccc(/C=C/c2ccc(-c3nc4ccc(OCCF)cc4s3)cc2)cc1
0.57	CN(C)c1ccc(/C=C/c2ccc(-c3nc4ccc(OCCF)cc4s3)cc2)cc1
0.59	Nc1ccc(/C=C/c2ccc(-c3nc4ccc(OCCF)cc4s3)cc2)cc1
0.46	CN(C)c1ccc(/C=C/c2ccc(-c3nc4ccc(OCCCF)cc4o3)cc2)cc1
0.68	CNc1ccc(/C=C/c2ccc(-c3nc4ccc(OCCCF)cc4o3)cc2)cc1
0.45	CN(C)c1ccc(/C=C/c2ccc(-c3nc4ccc(OCCF)cc4o3)cc2)cc1
0.47	CN(C)c1ccc(/C=C/c2ccc(-c3nc4cc(OCCCF)ccc4o3)cc2)cc1
0.44	CN(C)c1ccc(/C=C/c2ccc(-c3nc4cc(OCCF)ccc4o3)cc2)cc1
0.74	CNc1ccc(/C=C/c2ccc(-c3nc4cc(OCCF)ccc4o3)cc2)cc1
0.45	Nc1ccc(/C=C/c2ccc(-c3nc4cc(OCCCF)ccc4o3)cc2)cc1
0.55	Nc1ccc(/C=C/c2ccc(-c3nc4ccc(OCCCF)cc4s3)cc2)cc1
0.42	Nc1ccc(/C=C/c2ccc(-c3nc4cc(OCCCF)ccc4s3)cc2)cc1
0.77	[11CH3]Nc1ccc(-c2nc3ccc(O)cc3s2)cc1 [PITTSBURGH COMPOUND B]
